Assay results pooled from the literature.
Compare with care: the assays were run in different laboratories.

CCOC(=O)C1=C(C)N/C(=C/c2cc(C)n(-c3ccc(SC)cc3)c2C)C1=O — half-life (metabolic stability; mouse, liver microsomes; 1 µM): 26 min
COC(=O)[C@H](N)CSSC[C@@H](N)C(=O)OC — half-life (chemical stability; rat, plasma): 8.14 min
COc1cc2c3c(n(CCCN4CCOCC4)c(=O)c2cc1OC)-c1cc2c(cc1C3=O)OCO2 — half-life (female Fischer 344 rat, plasma; intravenous, 12 mg/m², single dose): 252 min
CCOC(=O)[C@@]12C[C@@H]1[C@@H](n1ccc3c(NC)nc(C#Cc4ccc(Cl)s4)nc31)[C@H](O)[C@@H]2O — concentration (male Sprague-Dawley rat, plasma; oral, 10 mg/kg, 4 h): 23.5 ng/mL
CCc1cc(C(=O)NC)c2nccc(N3CCc4c(cc(Cn5ccnc5)cc4-c4cn(C)nc4C(F)(F)F)C3=O)c2c1 — half-life (male Sprague-Dawley rat, plasma; oral, 50 mg/kg): 36 min
Cc1noc(C)c1Cn1cc(N2C(=O)CN(Cc3cccc(O)c3)C2=O)cn1 — concentration (male Sprague-Dawley rat, plasma; intravenous, 1 mg/kg, 30 min): 12.1 ng/mL
Oc1c(Br)cc(Cl)c2cccnc12 — half-life (Sprague-Dawley rat, plasma; intravenous, 2 mg/kg): 534 min
CCc1cc(-c2noc(-c3cc(OC)nc(C4CCCC4)c3)n2)cc(C)c1OC[C@@H](O)CO — concentration (Wistar rat, plasma; oral, 10 mg/kg, 24 h, single dose): 350 ng/mL
COc1cccc(-c2n[nH]c(SCc3ccccn3)n2)c1OC — concentration (female Sprague-Dawley rat, plasma; intravenous, 1 mg/kg, 4.98 min, single dose): 4780 ng/mL
CCOC(=O)C1=C(C)N/C(=C/c2cc(C)n(-c3ccc(CN4CCCCC4)cc3)c2C)C1=O — half-life (metabolic stability; mouse, liver microsomes; 1 µM): 29 min
Cc1noc(C)c1Cn1cc(N2C(=O)N(Cc3cccc(O)c3)C(C)(C)C2=O)cn1 — concentration (male Sprague-Dawley rat, plasma; oral, 100 mg/kg, 2 h, single dose): 3.8 ng/mL
CC1=C(C(=O)OCc2ccccc2)C(=O)/C(=C\c2cc(C)n(-c3ccccc3C(F)(F)F)c2C)N1 — half-life (metabolic stability; mouse, liver microsomes; 1 µM): 3.1 min
CCc1cc(OC)c2nccc(N3CCc4c(cc(Cn5ccnc5)cc4-c4cn(C)nc4C(F)(F)F)C3=O)c2c1 — C0 (male Sprague-Dawley rat, plasma; intravenous, 3 mg/kg): 1150 ng/mL
CCOC(=O)C1=C(C)N/C(=C/c2cc(C)n(-c3ccc(S(=O)(=O)C(F)(F)F)cc3)c2C)C1=O — half-life (metabolic stability; mouse, liver microsomes; 1 µM): 30 min
COc1ccc2c(=O)n(C)c(-c3ccccc3)nc2c1 — concentration (male Sprague-Dawley rat, lung; oral, 30 mg/kg, 30 min, single dose): 27.5 ng/g
